# APJ ag: APJ receptor agonism; P35414; hit rate 0.11% among 330,000; activation, % at 20 µM; CHO-K1 APJ PathHunter beta-arrestin, luminescence; 0% DMSO wells, 100% apelin;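 active = activation more than six SD over the plate average, tested at 20 µM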;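 also: 0% = DMSO alone and 100% = apelin-13 at 10 nM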
# Target sequence (P35414 whole entry, looked up): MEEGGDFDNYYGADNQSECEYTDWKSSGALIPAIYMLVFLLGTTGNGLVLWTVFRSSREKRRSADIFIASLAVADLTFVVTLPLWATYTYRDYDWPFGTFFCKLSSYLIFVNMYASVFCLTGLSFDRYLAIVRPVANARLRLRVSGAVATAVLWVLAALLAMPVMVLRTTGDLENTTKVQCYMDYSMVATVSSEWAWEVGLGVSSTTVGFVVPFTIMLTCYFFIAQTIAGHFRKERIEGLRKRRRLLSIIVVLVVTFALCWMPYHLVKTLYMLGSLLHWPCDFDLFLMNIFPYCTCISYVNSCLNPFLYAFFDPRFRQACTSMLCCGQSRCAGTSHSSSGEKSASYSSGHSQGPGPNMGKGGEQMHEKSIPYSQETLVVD
#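 Assay system: CHO-K1 cells stably expressing ProLink-tagged human APJ and arrestin–beta-gal acceptor. Compound dosing: 20 µM single point, 1% DMSO. Times: 16-18 h seeding, 90 min dark compound exposure, 60 min detection. Detection: beta-gal luminescence. Evaluation: APJ–arrestin association signal. Controls: negative DMSO alone, positive Apelin-13 at 10 nM.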
# EBI2 block: EBI2 (human) antagonism. inhibition, % at 5 µM. hit rate 0.81% among 360,000. P32249. EBI2 beta-arrestin recruitment, luminescence, 7a,25-OHC stimulated. AID 651636; in the data active = inhibition above about 38%;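 also: enzyme fragment complementation signal reports receptor beta-arrestin coupling in cells; 0% = agonist plus DMSO wells and 100% = wells without agonist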
# APJ antagonist: blocks the human apelin receptor APJ; CHO-K1 APJ beta-arrestin complementation, luminescence; inhibition, % at 20 µM; hit rate 0.32% among 330,000;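 active = inhibition above about 40% at 20 µM, limit read from the data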;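 also: cells challenged with 10 nM apelin-13 agonist together with compound; plate controls were apelin-13 plus DMSO wells for no effect and DMSO wells lacking apelin-13 for full effect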
# CXCR6 inh: blocks human CXCR6 beta-arrestin recruitment. O00574. CHO-K1 PathHunter CXCR6 beta-arrestin, luminescence. inhibition, % at 20 µM. hit rate 0.36% among 360,000. AID 602244; in the data active = inhibition above about 34%, passing the limit was not always enough;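 also: antagonist mode with CXCL16 agonist at 10 nM final; 0% = 10 nM CXCL16 with DMSO and 100% = unstimulated wells without agonist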
# CCR6 antagonist: CCR6 (human) receptor antagonism | CHO-K1 CCR6 PathHunter beta-arrestin, luminescence, CCL20-stimulated | inhibition, % at 20 µM | hit rate 0.49% among 340,000 | AID 493098;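 active = compounds whose inhibition of the agonist-driven luminescence signal at 20 µM reaches about 50%, limit read from the data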;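 also: cells stimulated with CCL20 at 14 nM final; plate controls were DMSO with CCL20 for no effect and DMSO without agonist for full effect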
# EBI2 conf: confirmation of human EBI2 receptor antagonists; inhibition, % at 5 µM; AID 651997; EBI2 beta-arrestin luminescence, 7a,25-OHC antagonism; hit rate 29% among 2,400; shares compounds with EBI2 block;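 active = inhibition of at least 50%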
# EBI2 agonist: counter-screen for EBI2 antagonists: EBI2 agonist activity | shares compounds with EBI2 block | EBI2-expressing cells, agonist mode, luminescence, 60 min; 0% vehicle, 100% 7α,25-dihydroxycholesterol control | activation, % at 5 µM | 2,400 tested, under 10 active | AID 652000;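 active = activation of at least 50%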
# bGal counter: beta-galactosidase inhibition counter-screen; shares compounds with EBI2 block; purified beta-galactosidase, luminescent Galacton Star, 15 min; inhibition, % at 5 µM; hit rate 1% among 2,400;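 active = replicate-average signal at least 3 plate SD below neutral wells, shown as high inhibition, flagging enzyme-inhibiting false positives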;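 also: 0% = DMSO wells with enzyme and 100% = wells lacking enzyme; higher means stronger loss of beta-gal luminescence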
# The depositor's hits bear a star; / = not tested or not shown; ! = not confirmed by another sample. In the library only some 1.5% were active in any assay of this set; here they are far more common.
SMILES,APJ ag,EBI2 block,APJ antagonist,CXCR6 inh,CCR6 antagonist,EBI2 conf,EBI2 agonist,bGal counter
Cc1cc(OC(C)C)nc(-c2ccccc2O)n1,-1,-1,10,-7,7,/,/,/
COc1ccc2cc(-c3[nH]ncc3CN3CCCC3c3nonc3C)ccc2c1 (stereo not drawn),0,46*,-26,-3,-2,28,0,6
COc1ccc(NC(=O)N2CCN(c3nc(-c4cccc(OC)c4)cs3)CC2)cc1,2,29,-18,-5,-9,/,/,/
Cn1ccc2ccc(C3=CC(=O)C[C@H](c4ccc(F)cc4)C3)cc21,-3,55*,27,7,6,48,-1,-3
CCOc1ccc(/C=N/NC(=S)NC2CC3CC2C2C=CCC32)cc1 (stereo not drawn),-1,36,15,6,11,/,/,/
COc1ccc(/C=C2\SC(N3CCCCC3)=NC2=O)cc1,1,54*,21,0,5,30,5,5
CC(C)(C)c1ccc(OCCNC(=S)Nc2ccccc2)cc1,2,15,-3,-16,21,/,/,/
Cc1ccc(Nc2ccc(NCc3ccccc3)nn2)cc1C,-4,65*,4,-11,-3,45,1,5
Clc1cccc(-c2nnc(-c3ccno3)o2)c1,0,-13,-4,8,-6,/,/,/
COc1ccc(OCC(=O)N2CCN(C(=O)c3cccc(F)c3)CC2)cc1,-6,81*,-20,-6,9,61*,-1,5
CCOc1cc(S(=O)(=O)N2CCC(Cc3ccccc3)CC2)c(OCC)cc1-n1cnnn1,-6,45*,9,-1,16,22,1,5
O=C(Nc1ccccc1N1CCCC1)C1CCN(C(=O)c2ccc(Cl)cc2)CC1,-6,32,22,-5,11,/,/,/
O=C(NCc1ccc(Cl)cc1)C1CCC(CNc2c(N3CCCCC3)c(=O)c2=O)CC1 (stereo not drawn),-2,50*,-36,-2,-2,26,2,2
CC(=O)N1CCN(C(=O)c2ccc(Oc3ccccc3)cc2)CC1,-3,2,5,4,-7,/,/,/
CN(C)c1ccc(N=Nc2ccccc2C(=O)OCC(=O)NC2CCCC2)cc1,-4,7,27,13,50,/,/,/
CCOc1ccccc1-n1c(SC(C)C(=O)NCC2CCCO2)nc2ccccc2c1=O (stereo not drawn),-3,1,21,0,16,/,/,/
CCOC(=O)c1c(NC(=O)CN(C)C2CCN(C)CC2)sc(C(=O)Nc2ccccc2)c1C,-4,3,8,-7,12,/,/,/
CCN(CC)C(=O)/C(=C/c1ccc(F)cc1)NC(C)=O,3,9,7,5,-2,/,/,/
Cc1ccc(NNC(=S)Nc2ccc(C(C)C)cc2)c(C)c1,-5,70*,30,19,42,62*,-1,-8
C[N+](C)(C)CCC(=O)N1C/C(=C/c2ccccc2)C(=O)/C(=C\c2ccccc2)C1,/,3,/,8,13,/,/,/
COC(=O)c1nnn(-c2nonc2N)c1CSc1nnc(N)s1,1,0,7,4,5,/,/,/
COc1ccc(-c2nc(N)nc(C(F)(F)F)c2-c2ccccc2OC)c(O)c1,2,8,0,1,-6,/,/,/
Cc1cc(OCC(=O)N(C)Cc2ccccc2)ccc1Cl,-2,83*,2,3,20,72*,1,6
O=C(CSc1ccc2nnc(-c3ccncc3)n2n1)Nc1ccc2c(c1)OCO2,-2,2,-46,-1,6,/,/,/
O=C(Cn1cnc2c(cnn2-c2ccccc2)c1=O)Nc1cc(S(=O)(=O)N2CCOCC2)ccc1Cl,0,5,16,-9,16,/,/,/
SMILES,APJ ag,EBI2 block,APJ antagonist,CXCR6 inh,CCR6 antagonist,EBI2 conf,EBI2 agonist,bGal counter
O=C(/C=C/c1ccc(F)cc1)N1CCCN(C(=O)/C=C/c2ccc(F)cc2)CC1,-2,85*,-19,2,11,73*,-2,-19
N#Cc1nc(COc2ccccc2)oc1N1CCC(Cc2ccccc2)CC1,-4,70*,-2,12,13,20,-1,-4
Cc1cccc(NC(=O)NNC(=O)CCc2ccccc2)c1,1,10,11,5,-4,/,/,/
CC(C)(C)c1ccc(C(=O)Nc2ccc(O)c3c(=O)cc(-c4cccc(Cl)c4)oc23)cc1,-1,-3,6,11,12,/,/,/
COc1ccc(OCC(=O)N2CCC3(CC2)CC(=O)c2ccccc2O3)cc1,-3,77*,-45,5,6,61*,1,6
CC1(c2nnc(-c3ccc(F)cc3)o2)CC(c2c(Cl)cccc2Cl)=NO1 (stereo not drawn),-4,50*,13,0,12,49,0,4
Cc1ccc(/C=C/C(=O)N2CCCN(C(=O)/C=C/c3ccc(C)cc3)CC2)cc1,0,94*,-5,-14,-8,82*,1,-1
O=C(COc1ccc(Cl)cc1)c1ccc(O)cc1O,-4,44*,7,-5,13,5,1,2
CCOc1ccc(S(=O)(=O)c2c(C(=O)c3ccc(C)cc3)cnc3cc4c(cc23)OCCO4)cc1,-5,47*,-3,10,4,14,1,8
COc1ccc(-c2nnc(SCc3nnc(-c4ccc(Cl)cc4)o3)n2-c2ccccc2)cc1,-1,74*,-2,0,15,44,-1,-13
CC(=O)NC(CCS(C)(=O)=O)C(=O)Nc1c(F)cccc1F (stereo not drawn),2,-2,13,-1,1,/,/,/
O=C1C=C(c2cc3ccccc3s2)C[C@@H](c2ccc(F)cc2)C1,-5,53*,11,-1,9,44,-1,-8
Cc1c(C(=O)N2CCN(c3ncccn3)CC2)oc2ccc(Cl)cc12,-3,56*,-2,-7,8,47,0,1
O=C(Nc1nnc(SCc2ccc(F)cc2)s1)c1ccc2ncsc2c1,/,-5,/,4,19,/,/,/
O=C(CCn1c(=O)sc2ccccc21)NCc1ccco1,-1,-4,8,-1,0,/,/,/
Cc1ccccc1CS(=O)(=O)Cc1ccc(C(=O)NCCc2ccccc2)o1,-3,37*,4,11,17,28,0,2
CCOc1cc(/C=N/NC(=O)c2c(-c3ccccc3)noc2C)ccc1O,-5,11,-14,10,8,/,/,/
Cc1ccc(/C=C(\C#N)C(=O)NCc2ccco2)o1,-1,-17,0,2,2,/,/,/
CCCCc1ccc(NC(=O)CSc2nc(=O)n(CCN(CC)CC)c3c2CCCC3)cc1,1,51*,27,8,13,20,1,3

# Screening data deposited in PubChem by Sanford-Burnham Center for Chemical Genomics.
